Data taken from PubChem BioAssay.
The source made the active and inactive calls.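 The calls were made as follows: active = growth inhibition above a set limit, 3 SD over mean compound inhibition, in both replicates (cut at about 43% in these data); inconclusive = above the limit in only one replicate; inactive = at or below the limit in both replicates.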

Experiment: S. cerevisiae growth inhibition in restrictive medium, OD615, pilot screen, restrictive growth control, yeast lifespan reduction project (AID 706)
Details: OD615, 48 h, at 10 µM, hits give high values
Method in brief: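 Assay system – genetically modified Saccharomyces cerevisiae, DeaD replicative lifespan assay strain · Medium – CSMM-D glucose medium · Doses – 10 µM compound, 0.25% DMSO · Times – 4 h pre-incubation, 48 h exposure at 30 °C · Signal – optical density at 615 nm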

Growth inhibition, inactive:
COc1ccccc1N1CCN(C(=O)CCCC2=NS(=O)(=O)c3ccccc3N2)CC1 -12.7%
COc1ccc(-c2nc(C#N)c(NCCN(C)C)o2)cc1 -5.11%
O=C(Nc1cccc(OC(F)(F)F)c1)c1ccc(Br)o1 9.08%
Cc1sc2nc(SCC(=O)OC(C)C)n(C)c(=O)c2c1C 31.4%
CNC(=O)CN1C(=O)CSc2nc(C)cc(C)c21 -6.29%
CCSc1nnc(Cn2c(=O)sc3ccccc32)n1-c1ccc(OC)cc1 30.7%
CCOc1ccccc1NC(=O)CSc1nc2c(c(=O)n1C)SC(C)C2 (configuration not stated) -4.14%
CCC(C)NC(=O)CCS(=O)(=O)c1ccc2c(c1)n(C)c(=O)c(=O)n2C (configuration not stated) 4.93%
COc1ccc(-n2ncc3c(N(C)C4CCCCC4)ncnc32)cc1 -9.66%
CCOC(=O)CCc1c(C)n(CC)c2ncnn2c1=O -0.57%
Cc1ccc(S(=O)(=O)N2CCN(Cc3ccccc3C(F)(F)F)CC2)cc1 -27.7%
Cc1nc(N2CCN(C(=O)c3ccco3)CC2)c2c3c(sc2n1)CCC3 5.55%
CCOC(=O)c1nnn(-c2nonc2N)c1CN(C)Cc1ccccc1 -11.5%
O=C(CN1CCOc2ccccc21)NCc1ccc(F)cc1 2.98%
NC(=O)CCc1c[nH]c2ccccc12 -4.15%
CC1CC(C)(C)Nc2ccc(OC(=O)c3ccco3)cc21 (configuration not stated) 5.69%
Cc1cc(NC(=O)CN2CCCCC2C)nc2c1c(=O)oc1ccccc12 (configuration not stated) -0.735%
Cc1cc(NC(=O)C2CC(c3ccc(F)cc3)=NO2)n(-c2ccccc2)n1 (configuration not stated) 2.08%
O=C(Nc1ncc(Br)s1)C(Cc1ccccc1)n1cccc1 (configuration not stated) -13.6%
COC(=O)C1CCN(C(=O)c2ccc(Cl)c(S(=O)(=O)NCc3cccnc3)c2)CC1 -18.5%
CCOC(=O)c1ccc(NC2c3ccccc3C(=O)N2c2cccnc2)cc1 (configuration not stated) 1.2%
C=CCOC(=O)C1=C(C)NC(=O)NC1c1ccc(OC(=O)c2ccco2)c(OC)c1 (configuration not stated) -18.3%
